Screening data (PubChem)
Shown are actives, neighbours in structure and some others; about 3% of the full set was active somewhere.
SENP6 inh: blocks the human protease SENP6 | Recombinant SENP6 catalytic domain, aminoluciferin luminescence | 1.8% of 330,000 active | AID 2599 | inhibition, % at 10 µM | Q9GZR1;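 active = inhibition above about 50% at the single tested dose, limit read from the data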
SENP8 block-1: blocks human SENP8 cleavage of Nedd8 substrate. Q96LD8. recombinant SENP8, Nedd8 substrate fluorescence. inhibition, % at 20 µM. 0.64% of 360,000 active. AID 602440; in the data active = inhibition mostly above about 40%, no sharp cut-off; inactive = mostly below about 27%
Target sequence (Q96LD8 whole entry, looked up): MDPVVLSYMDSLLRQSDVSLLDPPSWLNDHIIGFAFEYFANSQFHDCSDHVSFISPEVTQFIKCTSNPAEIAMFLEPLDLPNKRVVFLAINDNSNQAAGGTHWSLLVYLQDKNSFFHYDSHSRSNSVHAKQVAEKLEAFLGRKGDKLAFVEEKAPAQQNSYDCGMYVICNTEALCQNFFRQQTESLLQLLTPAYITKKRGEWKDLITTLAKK
SENP8 block-2: blocks the human protease SENP8 | Q96LD8 | purified SENP8, Z-RLRGG-aminoluciferin cleavage, luminescence | inhibition, % at 10 µM | 1.2% of 330,000 active | AID 2540; in the data active = inhibition above about 50%
SENP7 block: SENP7 protease inhibition; inhibition, % at 5 µM; recombinant SENP7, Z-RLRGG-aminoluciferin luminescence, 40 min; 1.5% of 330,000 active; Q9BQF6;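 active = inhibition above about 50% at the single test dose, limit read from the data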
UBC13 inh: inhibitors of human UBC13 polyubiquitin chain formation | 0.47% of 330,000 active | P61088 | inhibition, % at 20 µM | TR-FRET | AID 485273; in the data active = inhibition above about 45%, passing the limit was not always enough; inconclusive = no clear call, values can overlap the other calls
Target sequence (P61088 whole entry, looked up): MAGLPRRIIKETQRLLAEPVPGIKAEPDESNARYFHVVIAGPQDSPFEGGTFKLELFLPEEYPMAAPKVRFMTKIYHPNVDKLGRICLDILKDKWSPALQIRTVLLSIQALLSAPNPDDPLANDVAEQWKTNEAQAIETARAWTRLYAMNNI
Apaf1 inhib: blocks human Apaf-1 apoptosome activity | reconstituted apoptosome caspase-3 activity, DEVD-Rh110 fluorescence | inhibition, % at 20 µM | 0.71% of 330,000 active | AID 489030; active = inhibition of at least 40% at 20 µM
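Material: cell-free apoptosome with Apaf-1, procaspase-3 and caspase-9; Buffer or medium: Hepes pH 7.5 with detergent and BSA; Reagent: cytochrome c trigger plus (Z-DEVD)2-Rh110 caspase-3 substrate; Times: compound with Apaf-1, dATP, procaspase-3 30 min, then 50 min reaction, room temperature; Technique: Rh110 fluorescence intensity.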
Casp3 counter: counter-screen for UBC13 inhibitors: human caspase-3 inhibition; 4% of 1,400 active; AID 488856; Recombinant caspase-3, Caspase-Glo 3/7 luminescence, 60 min; shares compounds with UBC13 inh; inhibition, % at 20 µM;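 active = mean inhibition across replicates above about 26%, limit read from the data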
UBC13 conf: confirmation of human UBC13 polyubiquitin inhibitors | inhibition, % at 10 µM | shares compounds with UBC13 inh | AID 488859 | 68% of 1,400 active | UBC13 polyubiquitination, TR-FRET, biochemical; in the data active = inhibition above about 45%; inconclusive = no clear call, values can overlap the other calls
Each line names hits and unclear results; the compound was inactive in the other large screens (follow-up assays come after a bar, where shown).

CCN1C(=O)c2cccc3c(NC(=O)c4ccc(S(=O)(=O)N5CCOCC5)cc4)ccc1c23	UBC13 inh 70 | Casp3 counter inactive | UBC13 conf 83
CC(C)CC(C(=O)Nc1ccccc1)N1C(=O)C2C3C=CC(C3)C2C1=O (centres undefined)	none
CCN(CC(=O)Nc1ccccc1C(F)(F)F)C(=O)CN1C(=O)NC(C)(c2ccccc2)C1=O (centres undefined)	none
COC(=O)c1sccc1NC(=O)c1ccncc1	none
CCOC(=O)C1=C(COC(=O)c2ncc(Cl)c(Cl)c2Cl)NC(=O)NC1C (centres undefined)	UBC13 inh 76 | Casp3 counter inactive | UBC13 conf 87
C#CCOCCOCCOCCNc1nc(N2CCN(C(=O)C(Cc3ccc(O)cc3)n3cc(C(N)CC(C)C)nn3)CC2)nc(N2CCN(C(=O)C(Cc3cc4ccccc4[nH]3)n3cc(C(N)Cc4ccc(O)cc4)nn3)CC2)n1 (centres undefined)	UBC13 inh 78.4 (no result: SENP8 block-1) | Casp3 counter inactive | UBC13 conf 59.2
CCOC(=O)C1=C(COC(=O)c2nc(Cl)ccc2Cl)NC(=O)NC1C (centres undefined)	none
Cc1ccc(N(C(=O)c2snc(C(N)=O)c2N)C(C(=O)NC2CCCC2)c2ccc(C)o2)cc1 (centres undefined)	UBC13 inh 64 | Casp3 counter inactive | UBC13 conf 71
COc1ccc(N(C(=O)c2snc(C(N)=O)c2N)C(C(=O)NC2CCCC2)c2ccc3ncccc3c2)cc1 (centres undefined)	UBC13 inh 48 | Casp3 counter inactive | UBC13 conf 48
Cc1ccc(CNC(=O)CSc2nc3ccsc3c(=O)n2Cc2ccc(C(=O)O)cc2)cc1	UBC13 inh 56.0 | Casp3 counter inactive | UBC13 conf 64.3
COc1cc(C2C(C#N)=C(N)Oc3n[nH]c(-c4cccs4)c32)cc(OC)c1O (centres undefined)	UBC13 inh 83.8 | Casp3 counter inactive | UBC13 conf 87.6
COc1ccccc1-c1cc(NC(C)=O)c2ncc(-c3cccc(C(C)=O)c3)n2c1	none (no result: SENP6 inh, SENP8 block-2, SENP7 block, UBC13 inh, Apaf1 inhib)
O=C(NNc1cc(N2CCOCC2)nc(N2CCOCC2)n1)c1ccc(Cl)c(Cl)c1	none
NC(=O)CCn1c2ccccc2c2ccccc21	none
CCN1CCN(CCCNC(=O)c2ccc3c(c2)NC(=O)/C(=C\c2cccc(C)c2)S3)CC1	UBC13 inh 55 | Casp3 counter inactive | UBC13 conf 65
COc1cc(/C=C/C(=O)OCC(=O)Nc2sc3c(c2C#N)CCC(C)C3)ccc1OCC#N (centres undefined)	none
Cc1nc2ccccc2c(=O)n1NC(=O)/C=C/c1ccc(Br)cc1	UBC13 inh 60 | Casp3 counter inactive | UBC13 conf 53
COCCNC(=O)C1(C)CCCN(Cc2c(C)nn(-c3ccccc3)c2C)C1 (centres undefined)	none (no result: SENP6 inh, SENP8 block-2, SENP7 block, UBC13 inh, Apaf1 inhib)
CCCCn1c(SCC(=O)Nc2cc(C)[nH]n2)nc2ccsc2c1=O	UBC13 inh 49.7 | Casp3 counter inactive | UBC13 conf 53.0
CCn1c(/C=C/c2cc[n+](C)cc2)nc2ccccc21	none
Cc1cccc(N(C(=O)c2snc(C(N)=O)c2N)C(C(=O)NC2CCCC2)c2ccc(C)o2)c1 (centres undefined)	UBC13 inh 55 | Casp3 counter inactive | UBC13 conf inactive
CCCCc1ccc(/C=C(\C#N)C(N)=S)s1	UBC13 inh 52.8 | Casp3 counter inactive | UBC13 conf 58.6
CCc1ccc(CNC(=O)C2Cc3cc(S(=O)(=O)N4CCCC4)ccc3N2C(C)=O)cc1 (centres undefined)	none
Cc1cc(CNC[C@H]2O[C@@H](n3ccc(N)nc3=O)[C@H](O)[C@@H]2O)no1	none (no result: SENP6 inh, SENP8 block-2, SENP7 block, UBC13 inh, Apaf1 inhib)
O=C(NCc1ccc2c(c1)OCO2)c1ccc2c(c1)S(=O)(=O)c1ccccc1C2=O	none
CCN1CCN(Cc2ccc(NC(=O)c3ccc(C)c(NC(=O)c4c[nH]c5cc(C(F)(F)F)ccc5c4=O)c3)cc2C(F)(F)F)CC1	UBC13 inh 108 | Casp3 counter inactive | UBC13 conf 100
CCOC(=O)c1cc(-c2ccncc2)nc2c1c(C)nn2C	UBC13 inh 113 | Casp3 counter inactive | UBC13 conf inconclusive
O=C(Nc1ccccn1)c1cc(-c2ccc(Cl)s2)nc2ccccc12	UBC13 inh 47 | Casp3 counter inactive | UBC13 conf inconclusive
COc1cc(C2NC(=O)NC(c3ccccc3)=C2C(C)=O)c(Br)c(Br)c1O (centres undefined)	none
Cc1cc(NC(=O)c2ccccc2-c2ccccc2)ccc1Br	none
CCC(=O)NC(c1cc(Cl)c2ccccc2c1O)C1CC1 (centres undefined)	UBC13 inh 84 | Casp3 counter inactive | UBC13 conf 72
C#CCOCCOCCOCCNc1nc(N2CCN(C(=O)[C@H]([C@@H](C)CC)n3cc([C@@H](N)Cc4ccc(O)cc4)nn3)CC2)nc(N2CCN(C(=O)[C@H](Cc3ccc(O)cc3)n3cc([C@@H](N)CC(C)C)nn3)CC2)n1	UBC13 inh 45.3 | Casp3 counter inactive | UBC13 conf inactive
O=C1OCCN1C(=O)[C@H]1[C@H](c2ccc(Cl)cc2)C(c2cccc(Cl)c2)=NN1c1ccccc1	UBC13 inh 50.4 | Casp3 counter inactive | UBC13 conf inconclusive
Cc1ccc(N(C(=O)c2snc(C(N)=O)c2N)C(C(=O)NC2CCCC2)c2ccco2)cc1 (centres undefined)	UBC13 inh 80 | Casp3 counter inactive | UBC13 conf 92
N#C/C(=C/c1ccc(-c2cc(C(=O)O)cc(C(=O)O)c2)o1)c1nc2ccccc2s1	none (no result: SENP8 block-1)
Cc1ccc(CS(=O)(=O)CCC(=O)NCc2ccccc2Cl)cc1	none
CCC(Sc1nc2ccsc2c(=O)n1Cc1ccc(C(=O)O)cc1)C(=O)Nc1ccc(Cl)cc1 (centres undefined)	none (no result: SENP6 inh, SENP8 block-2, SENP7 block, UBC13 inh, Apaf1 inhib)
CCOC(=O)c1ccc(NC(=O)c2nc[nH]c2C(=O)N[C@H](C)c2ccccc2)cc1	UBC13 inh 70.3 | Casp3 counter inactive | UBC13 conf inactive
O=C(CSc1nc2ccsc2c(=O)n1Cc1ccc(C(=O)O)cc1)NCc1ccco1	UBC13 inh 60.7 | Casp3 counter inactive | UBC13 conf 60.3
COc1ccc(C[C@H]2CN3C(=NC[C@@H]3Cc3ccc(O)cc3)N2C[C@H](C)NC(=O)CCC2CCCCC2)cc1	none
COc1cc(C#Cc2c(-c3cncn3C)n(C)c3ccc(Br)cc23)cc(OC)c1	UBC13 inh 46.3 | Casp3 counter inactive | UBC13 conf inactive
Cc1cccc(/C=C2/Sc3ccc(C(=O)NCCCN4CCOCC4)cc3NC2=O)c1	none
NC(=S)N=Nc1c(O)n(C2OC(=O)c3ccccc32)c2ccccc12 (centres undefined)	SENP8 block-1 49, UBC13 inh 88 | Casp3 counter inactive | UBC13 conf 104
CN(C(=O)CSc1nnc(C(F)(F)F)n1N)C1CCS(=O)(=O)C1 (centres undefined)	none
Cc1cccc(/C=C2/Sc3ccc(C(=O)NCCN4CCCC4)cc3NC2=O)c1	UBC13 inh 60 | Casp3 counter inactive | UBC13 conf 94
